Hits are enriched below; roughly 2.6% of the tested compounds scored in any of these assays.
CHT PAM: allosteric activators of human choline transporter CHT | AID 488977 | actives 0.49% (n = 310,000) | B-score at 10 µM | Q9GZV3 | CHT-expressing cells, membrane potential dye, choline EC20; stronger effect = higher value; LV-AA mutant CHT in HEK293 cells;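 active = initial fluorescence not abnormally high and integrated response B-score, plate-corrected, over 3 SD above library mean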
Cl transport mod: KCC2 (human) Cl- transport modulation. KCC2 cells, thallium flux FluoZin-2 fluorescence. B-score of Tl+ flux slope (higher = more flux/activation; lower = inhibition) at 10 µM. actives 2.2% (n = 190,000). AID 1456;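 active = thallium flux slope and its plate-corrected score both differing from the plate sample mean at a set confidence after two filtering rounds, in either direction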;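 also: slope of fluorescence scaled to starting intensity during 10 to 20 s after thallium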
Rad51 HR inh: blocks human Rad51 in homologous recombination. Q06609. hRad51 DNA strand exchange, fluorescence dequenching. inhibition, % at 10 µM. actives 0.085% (n = 200,000). AID 1385;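 active = inhibition above 40% at the single screening dose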
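Assay system: Human Rad51 nucleoprotein filaments preassembled on unlabelled ssDNA | Reagent: Donor/quencher-labelled 47-bp dsDNA substrate | Doses: One concentration, 10 µM final | Times: 37 °C 15-min filament assembly, 30-min compound preincubation, 15-min exchange | Technique: Fluorescein emission 520 nm, excitation 485 nm | Benchmarks: Plate control and blank wells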
CHT block: inhibitors of human choline transporter CHT | Q9GZV3 | CHT-expressing cells, membrane potential dye, choline response; stronger effect = lower value | B-score at 10 µM | actives 0.86% (n = 310,000);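 active = B-score over 3 SD under the library average, and starting fluorescence ratio not unusually high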;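 also: choline stimulus applied at its EC90 after an EC20 pre-addition; B-score computed on integrated fluorescence ratio after choline addition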
CHT block conf: human CHT inhibition, confirmatory screen; CHT activity remaining % of control (stronger effect = lower value), % at 10 µM; shares compounds with CHT block; CHT-expressing cells, choline membrane potential dye; LV-to-AA substituted CHT, HEK293 cells; actives 70% (n = 2,400);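 active = choline transporter activity left, mean of duplicates at 10 µM, below buffer-only control mean minus 3 SD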;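 also: depolarization triggered by choline at its EC90 following an EC20 pre-addition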
HEK293 MPD ctr: activity in parental HEK293 cells lacking CHT | membrane potential dye, choline response; active = decrease or increase beyond buffer ±3SD | membrane potential ratio readout (active if shifted either direction beyond buffer ±3SD; no single direction) at 10 µM | actives 4% (n = 2,400) | AID 493222 | shares compounds with CHT block;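 also: parental cells lack the transporter so any hit is non-specific; ratio is peak minus trough fluorescence over baseline after EC90 choline challenge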
Large screens that a line does not name were inactive (follow-up assays come after a bar, where shown).

O=C(NNS(=O)(=O)c1ccc([N+](=O)[O-])cc1)c1cnn(-c2ccccc2)c1-n1cccc1	none (no result: Cl transport mod)
O=C(O)c1ccc(N=NNc2cccc([N+](=O)[O-])c2)cc1	none
N#C/C(=N\Nc1ccc([N+](=O)[O-])cc1)C(N)=S	CHT block -9.4 | CHT block conf -9.8% | HEK293 MPD ctr inactive
Cc1noc(C)c1CSc1nc2ccccc2c(=O)n1-c1ccc(Cl)cc1	none (no result: Cl transport mod)
Cc1ccc(NC(=S)N2CCCC(CO)C2)c(C)c1 (stereo unspecified)	none (no result: Rad51 HR inh)
COc1ccccc1NC(=O)NCC1(N(C)C)CCCCC1	none (no result: Cl transport mod, Rad51 HR inh)
Cc1noc(C)c1COC(=O)c1cnc(Cl)c(Cl)c1	CHT block -6.9 | CHT block conf 47% | HEK293 MPD ctr inactive
Cc1cccc(COCC(Cc2ccccc2)N2CCN(C(=O)c3cccc(Cl)c3)CCC2=O)c1 (stereo unspecified)	none
COc1ccc(C(=O)NC2CC2)cc1OC1CCN(Cc2ccc(F)cc2)CC1	none (no result: Cl transport mod, Rad51 HR inh)
O=C(NC1CCCCC1)N1CCN(c2ccc(Cl)cc2)CC1	CHT block -5.8 (no result: Cl transport mod, Rad51 HR inh) | CHT block conf inactive | HEK293 MPD ctr inactive
CCOc1cccc(-c2nn(-c3ccccc3)cc2/C=C(/C#N)C(=O)NCCCn2ccnc2)c1	CHT block -9.2 | CHT block conf 61% | HEK293 MPD ctr inactive
Cc1c(Cl)cccc1NC(=O)C1NC(=O)CC1c1ccccc1 (stereo unspecified)	none (no result: Cl transport mod)
COc1cc2c(cc1OC)C(c1ccccc1F)OC(=O)C2 (stereo unspecified)	none
Cc1ccc(CNC(=O)CSc2ncccn2)cc1	none
CC(C)CC(NS(=O)(=O)c1cc(C(=O)O)ccc1Cl)C(=O)O (stereo unspecified)	none
Cc1ccc[n+](CC(=O)c2ccc(Br)cc2)c1C	CHT block -9.7 (no result: Cl transport mod, Rad51 HR inh) | CHT block conf 39% | HEK293 MPD ctr inactive
COc1ccc2cc(Br)ccc2c1CC(=O)N(C)C	none
Cc1oc(-c2ccc(Cl)cc2)nc1CS(=O)CC(=O)NC(C)c1ccccc1 (stereo unspecified)	CHT block -6.5 (no result: Cl transport mod, Rad51 HR inh) | CHT block conf 39% | HEK293 MPD ctr inactive
N=C1C(c2ccccc2)=C(O)CN1c1cccc(O)c1	CHT block -6.6 | CHT block conf inactive | HEK293 MPD ctr inactive
COc1ccc(Cc2noc(CN(C)CC(O)c3ccccc3)n2)cc1OC (stereo unspecified)	CHT block -5.7 | CHT block conf inactive | HEK293 MPD ctr inactive
NCCCn1c(C(=O)c2cc(Cl)c(N)c(Cl)c2)c2ccc(C(F)(F)F)cc2[n+]1[O-]	CHT block -8.2 (no result: Cl transport mod, Rad51 HR inh) | CHT block conf 14% | HEK293 MPD ctr inactive
COc1ccc(C(=O)C[n+]2cccc(C)c2)cc1	CHT block -8.5 | CHT block conf 6.4% | HEK293 MPD ctr inactive
COc1ccc2c(c1OC)C(=O)N1c3ccccc3C(=O)N(c3ccccc3)C21 (stereo unspecified)	CHT block -8.5 (no result: Cl transport mod) | CHT block conf inactive | HEK293 MPD ctr inactive
Cc1cc(C)cc(OC(C)C(=O)Nc2ccc(S(=O)(=O)Nc3cc(C)nc(C)n3)cc2)c1 (stereo unspecified)	CHT block -6 (no result: Cl transport mod, Rad51 HR inh) | CHT block conf 40% | HEK293 MPD ctr inactive
COCCNC(=S)N1CCN(c2nc(-c3ccc(Cl)cc3)cs2)CC1	CHT block -7.5 (no result: Cl transport mod, Rad51 HR inh) | CHT block conf inactive | HEK293 MPD ctr inactive
O=C(Nc1ccc(Nc2ccccc2)cc1)c1ccc(Cl)cc1Cl	none (no result: Cl transport mod, Rad51 HR inh)
CN(C)CCCn1c(=O)n(CCc2ccccc2)c(=O)c2c3c(sc21)CCCCC3	CHT block -7.8 (no result: Rad51 HR inh) | CHT block conf 31% | HEK293 MPD ctr inactive
Cc1ccc2cc(C#N)c(N3CCN(C(=O)c4ccccc4)CC3)nc2c1	CHT block -5.2 (no result: Cl transport mod, Rad51 HR inh) | CHT block conf inactive | HEK293 MPD ctr inactive
COc1ccc(Cl)c2sc(N(CCN(C)C)C(=O)c3ccc4c(c3)OCCO4)nc12	CHT block -9.8 (no result: Cl transport mod, Rad51 HR inh) | CHT block conf 36% | HEK293 MPD ctr inactive
COC(=O)c1ccc(C)c(NC(=O)c2c(-c3ccccc3)noc2C)c1	none (no result: Cl transport mod)
COC(=O)[C@@H]1C[C@@]2(O)[C@H](O)[C@H](O)[C@H](O)C[C@H]2N1Cc1ccc(-c2ccccc2)cc1	none
